Data published in ChEMBL document CHEMBL3585302, “Synthesis and antibacterial activities of cadiolides A, B and C and analogues” (Bioorg Med Chem, 2015).
The source made the active and inactive calls. No cut-off for these calls is given here.

Key:
[1] = Selectivity index, ratio of cytotoxicity against human neutrophils by annexin V-FITC and propidium iodide staining based cytofluorometry to antibacterial IC50 against Salmonella typhi CECT 409; format: toxicity; details: read-out: Selectivity Index
[2] = Toxicity in human neutrophils assessed as induction of apoptosis at 30 and 100 uM incubated for 24 hrs by annexin V-FITC and propidium iodide staining based cytofluorometry; format: cell-based; details: neutrophil
Outline: (§1)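 Freshly isolated donor neutrophils (2 x 10⁶ cells/mL stock, diluted into supplemented RPMI) cultured 24 h with 30 or 100 µM. Stained with annexin V-FITC/propidium iodide; 1 x 10⁴ cells analysed by flow cytometry. Gating: annexin V+/PI− apoptotic, V+/PI+ late apoptotic/necrotic, V−/PI− viable. Mean ± SEM, n=3, compared against vehicle.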

[3] = Selectivity index, ratio of cytotoxicity against human neutrophils by MTT assay to antibacterial IC50 against Escherichia coli CECT 405; format: toxicity; details: read-out: Selectivity Index
[4] = Selectivity index, ratio of cytotoxicity against human neutrophils by MTT assay to antibacterial IC50 against Staphylococcus aureus CECT 86; format: toxicity; details: read-out: Selectivity Index
[5] = test system: Escherichia coli; assay: Antibacterial activity against Escherichia coli CECT 405 assessed as inhibition of microbial growth incubated for 18 hrs by 2-fold microtiter broth dilution method; format: functional, organism-based; details: CECT 405, 18 h
Outline: (§2)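 Compounds in DMSO, ten 2-fold serial dilutions (125 down to 0.24 µg/mL tested). Bacteria at OD620 = 0.001 in Nutrient Broth mixed 1:1 with dilutions. Incubated overnight (18 h) at 28°C or 37°C according to strain. Growth read turbidimetrically at OD620. MIC is the lowest concentration giving complete growth inhibition. Triplicate runs. Tetracycline as reference.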

[6] = test system: Staphylococcus aureus; assay: Antibacterial activity against Staphylococcus aureus CECT 86 assessed as inhibition of microbial growth incubated for 18 hrs by 2-fold microtiter broth dilution method; format: functional, organism-based; details: CECT 86, 18 h; outline: as §2
[7] = Selectivity index, ratio of cytotoxicity against human neutrophils by annexin V-FITC and propidium iodide staining based cytofluorometry to antibacterial IC50 against Staphylococcus aureus CECT 86; format: toxicity; details: read-out: Selectivity Index
[8] = test system: Escherichia coli; assay: Antibacterial activity against Escherichia coli CECT 100 assessed as inhibition of microbial growth incubated for 18 hrs by 2-fold microtiter broth dilution method; format: functional, organism-based; details: CECT 100, 18 h; outline: as §2
[9] = test system: Pectobacterium carotovorum; assay: Antibacterial activity against Erwinia carotovora CECT 225 assessed as inhibition of microbial growth incubated for 18 hrs by 2-fold microtiter broth dilution method; format: functional, organism-based; details: CECT 225, 18 h; outline: as §2
[10] = Selectivity index, ratio of cytotoxicity against human neutrophils by annexin V-FITC and propidium iodide staining based cytofluorometry to antibacterial IC50 against Escherichia coli CECT 405; format: toxicity; details: read-out: Selectivity Index
[11] = test system: Bacillus cereus; assay: Antibacterial activity against Bacillus cereus CECT 148 assessed as inhibition of microbial growth incubated for 18 hrs by 2-fold microtiter broth dilution method; format: functional, organism-based; details: CECT 148, 18 h; outline: as §2
[12] = Cytotoxicity against human neutrophils assessed as reduction in cell viability at 100 uM incubated for 24 hrs by MTT assay; format: cell-based; details: neutrophil
Outline: (§3)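 Neutrophils from buffy coats of healthy donors were isolated by Ficoll-Hypaque gradient and seeded at 2 x 10⁵ cells/mL in supplemented RPMI. Exposed to 30 or 100 µM for 24 h at 37 °C, then MTT (2 mg/mL in PBS) added for 3 h. Formazan dissolved in DMSO and read at 560 and 630 nm. Mean ± SEM of n=6-9 independent experiments, compared against vehicle.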

[13] = Toxicity in human neutrophils assessed as cell survival at 30 uM incubated for 24 hrs by annexin V-FITC and propidium iodide staining based cytofluorometry; details: neutrophil; outline: as §1
[14] = Selectivity index, ratio of cytotoxicity against human neutrophils by MTT assay to antibacterial IC50 against Enterococcus faecalis CECT 481; format: toxicity; details: read-out: Selectivity Index
[15] = Cytotoxicity against human neutrophils assessed as reduction in cell viability at 30 uM incubated for 24 hrs by MTT assay; format: cell-based; details: neutrophil; outline: as §3
[16] = test system: Enterococcus faecalis; assay: Antibacterial activity against Enterococcus faecalis CECT 481 assessed as inhibition of microbial growth incubated for 18 hrs by 2-fold microtiter broth dilution method; format: functional, organism-based; details: CECT 481, 18 h; outline: as §2
[17] = Selectivity index, ratio of cytotoxicity against human neutrophils by annexin V-FITC and propidium iodide staining based cytofluorometry to antibacterial IC50 against Enterococcus faecalis CECT 481; format: toxicity; details: read-out: Selectivity Index
[18] = Selectivity index, ratio of cytotoxicity against human neutrophils by MTT assay to antibacterial IC50 against Salmonella typhi CECT 409; format: toxicity; details: read-out: Selectivity Index
[19] = test system: Bacillus subtilis; assay: Antibacterial activity against Bacillus subtilis CECT 35 assessed as inhibition of microbial growth incubated for 18 hrs by 2-fold microtiter broth dilution method; format: functional, organism-based; details: CECT 35, 18 h; outline: as §2
[20] = test system: Salmonella typhi; assay: Antibacterial activity against Salmonella typhi CECT 409 assessed as inhibition of microbial growth incubated for 18 hrs by 2-fold microtiter broth dilution method; format: functional, organism-based, Salmonella enterica subsp. enterica serovar Typhi; details: Salmonella enterica, CECT 409, 18 h
Outline: (§4)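 Compounds in DMSO, ten 2-fold serial dilutions (125 down to 0.24 µg/mL), mixed 1:1 with bacteria in Nutrient Broth at OD620 = 0.001. Incubated overnight (18 h) at 28 or 37 °C depending on strain. Growth read turbidimetrically at OD620; MIC is the lowest concentration completely inhibiting growth, per CLSI. Triplicate runs; tetracycline reference.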

[21] = Toxicity in human neutrophils assessed as induction of necrosis at 100 uM incubated for 24 hrs by annexin V-FITC and propidium iodide staining based cytofluorometry; format: cell-based; details: neutrophil; outline: as §1
[22] = test system: Bacillus cereus; assay: Antibacterial activity against Bacillus cereus CECT 148 assessed as inhibition of microbial growth at 125 ug/ml incubated for 18 hrs by 2-fold microtiter broth dilution method; format: functional, organism-based; outline: as §2
[23] = test system: Escherichia coli; assay: Antibacterial activity against Escherichia coli CECT 100 assessed as inhibition of microbial growth at 125 ug/ml incubated for 18 hrs by 2-fold microtiter broth dilution method; format: functional, organism-based; outline: as §2
[24] = test system: Salmonella typhi; assay: Antibacterial activity against Salmonella typhi CECT 409 assessed as inhibition of microbial growth at 125 ug/ml incubated for 18 hrs by 2-fold microtiter broth dilution method; format: functional, organism-based; details: Salmonella enterica subsp. enterica serovar Typhi; outline: as §4
[25] = test system: Enterococcus faecalis; assay: Antibacterial activity against Enterococcus faecalis CECT 481 assessed as inhibition of microbial growth at 125 ug/ml incubated for 18 hrs by 2-fold microtiter broth dilution method; format: functional, organism-based; outline: as §2
[26] = test system: Bacillus subtilis; assay: Antibacterial activity against Bacillus subtilis CECT 35 assessed as inhibition of microbial growth at 125 ug/ml incubated for 18 hrs by 2-fold microtiter broth dilution method; format: functional, organism-based; outline: as §2
[27] = test system: Escherichia coli; assay: Antibacterial activity against Escherichia coli CECT 405 assessed as inhibition of microbial growth at 125 ug/ml incubated for 18 hrs by 2-fold microtiter broth dilution method; format: functional, organism-based; outline: as §2
[28] = test system: Staphylococcus aureus; assay: Antibacterial activity against Staphylococcus aureus CECT 86 assessed as inhibition of microbial growth at 125 ug/ml incubated for 18 hrs by 2-fold microtiter broth dilution method; format: functional, organism-based; outline: as §2
[29] = test system: Pectobacterium carotovorum; assay: Antibacterial activity against Erwinia carotovora CECT 225 assessed as inhibition of microbial growth at 125 ug/ml incubated for 18 hrs by 2-fold microtiter broth dilution method; format: functional, organism-based; outline: as §2

O=C1O/C(=C\c2ccc(O)c(Br)c2)C(c2ccc(O)c(Br)c2)=C1C(=O)c1ccco1
selectivity ratio [1]: 5 | Activity [2]: Non-toxic | selectivity ratio [3]: 5 | selectivity ratio [4]: 5 | IC50 [5]: 3.66 µM | MIC [5]: 1.95 µg/mL | IC50 [6]: 3.66 µM | MIC [6]: 1.95 µg/mL | selectivity ratio [7]: 5 | IC50 [8]: 29.4 µM | MIC [8]: 15.6 µg/mL | MIC [9]: 125 µg/mL | selectivity ratio [10]: 5 | IC50 [11]: 3.66 µM | MIC [11]: 1.95 µg/mL | Activity [12]: Toxic | Activity [13]: Non-toxic | selectivity ratio [14]: 5 | Activity [15]: Non-toxic | IC50 [16]: 3.66 µM | MIC [16]: 1.95 µg/mL | selectivity ratio [17]: 5 | selectivity ratio [18]: 5 | MIC [19]: 125 µg/mL | IC50 [20]: 3.66 µM | MIC [20]: 1.95 µg/mL | Activity [21]: 95%

O=C1O/C(=C\c2ccc(O)c(Br)c2)C(c2cc(Br)c(O)c(Br)c2)=C1C(=O)c1ccco1
selectivity ratio [1]: 5 | Activity [2]: Non-toxic | selectivity ratio [3]: 5 | selectivity ratio [4]: 5 | IC50 [5]: 6.38 µM | MIC [5]: 3.9 µg/mL | IC50 [6]: 3.19 µM | MIC [6]: 1.95 µg/mL | selectivity ratio [7]: 5 | IC50 [8]: 25.6 µM | MIC [8]: 15.6 µg/mL | MIC [9]: 125 µg/mL | selectivity ratio [10]: 5 | IC50 [11]: 6.38 µM | MIC [11]: 3.9 µg/mL | Activity [12]: Toxic | Activity [13]: Non-toxic | selectivity ratio [14]: 5 | Activity [15]: Non-toxic | IC50 [16]: 3.19 µM | MIC [16]: 1.95 µg/mL | selectivity ratio [17]: 5 | selectivity ratio [18]: 5 | MIC [19]: 125 µg/mL | IC50 [20]: 3.19 µM | MIC [20]: 1.95 µg/mL | Activity [21]: 57%

COc1ccc(C2=C(C(=O)c3ccc(O)c(Br)c3)C(=O)O/C2=C\c2ccc(O)c(Br)c2)cc1Br
growth inhibition (GI) [22]: inactive | growth inhibition (GI) [23]: inactive | growth inhibition (GI) [24]: inactive | growth inhibition (GI) [25]: inactive | growth inhibition (GI) [26]: inactive | growth inhibition (GI) [27]: inactive | growth inhibition (GI) [28]: inactive | growth inhibition (GI) [29]: inactive

COc1c(Br)cc(C2=C(C(=O)c3ccc(O)c(Br)c3)C(=O)O/C2=C\c2cc(Br)c(O)c(Br)c2)cc1Br
growth inhibition (GI) [22]: inactive | growth inhibition (GI) [23]: inactive | growth inhibition (GI) [24]: inactive | growth inhibition (GI) [25]: inactive | growth inhibition (GI) [26]: inactive | growth inhibition (GI) [27]: inactive | growth inhibition (GI) [28]: inactive | growth inhibition (GI) [29]: inactive

O=C1O/C(=C\c2ccc(O)c(Br)c2)C(c2ccc(O)c(Br)c2)=C1C(=O)c1ccc(O)c(Br)c1
selectivity ratio [1]: 5 | Activity [2]: Non-toxic | selectivity ratio [3]: 5 | selectivity ratio [4]: 5 | IC50 [5]: 3.06 µM | MIC [5]: 1.95 µg/mL | IC50 [6]: 3.06 µM | MIC [6]: 1.95 µg/mL | selectivity ratio [7]: 5 | IC50 [8]: > 196 µM | MIC [8]: > 125 µg/mL | MIC [9]: 125 µg/mL | selectivity ratio [10]: 5 | IC50 [11]: 3.06 µM | MIC [11]: 1.95 µg/mL | Activity [12]: Toxic | Activity [13]: Non-toxic | selectivity ratio [14]: 5 | Activity [15]: Non-toxic | IC50 [16]: 3.06 µM | MIC [16]: 1.95 µg/mL | selectivity ratio [17]: 5 | selectivity ratio [18]: 5 | MIC [19]: 125 µg/mL | IC50 [20]: 3.06 µM | MIC [20]: 1.95 µg/mL | Activity [21]: 98%
